According to ChEMBL document CHEMBL5724801, “EUbOPEN Chemogenomics Library - Multiplex” (2024):
“And” between values parts separate entries of the source, which are not always exact repeats. Equal entries are not always repeated.

System: U2OS
Assay: Multiplex assay against U2OS
Assay type: toxicity, cell-based
Settings: human
Method in brief: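 Values for tubulin, mitochondrial-mass and membrane-permeability phenotypes are per cents of cells with healthy nuclei. These cells were identified by CellPathfinder machine-learning gating of live cells that had been stained at seeding with Hoechst33342, BioTracker Green Microtubule Cytoskeleton Dye, MitoTracker Red and Annexin V Alexa Fluor 680 and imaged on a CQ1 microscope at 37°C and 5% CO2 after compound addition. The gating first set Hoechst high-intensity objects apart from normal cells, then split normal cells into healthy, pyknosed or fragmented nuclei, and pyknosed cells into mitotic or apoptotic.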

[1] = 12 h, 1 µM, compound concentration 1 uM
[2] = 12 h, 10 µM, compound concentration 10 uM
[3] = 24 h, 1 µM, compound concentration 1 uM
[4] = 24 h, 10 µM, compound concentration 10 uM
[5] = 48 h, 1 µM, compound concentration 1 uM
[6] = 48 h, 10 µM, compound concentration 10 uM

Cc1cc(NC(=O)NCCN2CCC(O)(Cc3ccccc3)CC2)c2ccccc2n1 [PALOSURAN]
Population Apoptotic (%) [1]: 80% and 71%
Population Fragmented Nuclei (%) [1]: 27% and 19%
Population Healthy Nuclei (%) [1]: 65% and 71%
Population Hoechst High Intensity Objects (%) [1]: 1% and 0%
Population Membrane Permeable-Phenotype (%) [1]: 4% and 2%
Population Mitochondria Different-Phenotype (%) [1]: 2% and 0%
Population Mitotic Cells (%) [1]: 20% and 28%
Population Normal (%) [1]: 98% and 100%
Population Pyknosed Nuclei (%) [1]: 6% and 9%
Population Tubulin-Different-Phenotype (%) [1]: 1%
Total Cell Count [1]: 220 and 145
Population Apoptotic (%) [2]: 72% and 66%
Population Fragmented Nuclei (%) [2]: 30% and 17%
Population Healthy Nuclei (%) [2]: 59% and 70%
Population Hoechst High Intensity Objects (%) [2]: 3%
Population Membrane Permeable-Phenotype (%) [2]: 6% and 12%
Population Mitochondria Different-Phenotype (%) [2]: 1% and 2%
Population Mitotic Cells (%) [2]: 28% and 33%
Population Normal (%) [2]: 96%
Population Pyknosed Nuclei (%) [2]: 9% and 11%
Population Tubulin-Different-Phenotype (%) [2]: 1% and 8%
Total Cell Count [2]: 266 and 107
Population Apoptotic (%) [3]: 94% and 66%
Population Fragmented Nuclei (%) [3]: 26% and 17%
Population Healthy Nuclei (%) [3]: 66% and 74%
Population Hoechst High Intensity Objects (%) [3]: 1%
Population Membrane Permeable-Phenotype (%) [3]: 3% and 7%
Population Mitochondria Different-Phenotype (%) [3]: 3% and 7%
Population Normal (%) [3]: 98%
Population Pyknosed Nuclei (%) [3]: 6% and 8%
Population Tubulin-Different-Phenotype (%) [3]: 2% and 3%
Total Cell Count [3]: 276 and 173
Population Apoptotic (%) [4]: 92% and 75%
Population Fragmented Nuclei (%) [4]: 26% and 19%
Population Healthy Nuclei (%) [4]: 65% and 74%
Population Hoechst High Intensity Objects (%) [4]: 3%
Population Membrane Permeable-Phenotype (%) [4]: 4% and 11%
Population Mitochondria Different-Phenotype (%) [4]: 0% and 1%
Population Normal (%) [4]: 96%
Population Pyknosed Nuclei (%) [4]: 8% and 6%
Population Tubulin-Different-Phenotype (%) [4]: 2% and 5%
Total Cell Count [4]: 297 and 129
Population Apoptotic (%) [5]: 96% and 84%
Population Fragmented Nuclei (%) [5]: 25% and 15%
Population Healthy Nuclei (%) [5]: 68% and 73%
Population Hoechst High Intensity Objects (%) [5]: 1% and 3%
Population Membrane Permeable-Phenotype (%) [5]: 5% and 7%
Population Mitochondria Different-Phenotype (%) [5]: 3% and 5%
Population Normal (%) [5]: 98% and 97%
Population Pyknosed Nuclei (%) [5]: 6% and 11%
Population Tubulin-Different-Phenotype (%) [5]: 3% and 4%
Total Cell Count [5]: 411 and 233
Population Apoptotic (%) [6]: 97% and 89%
Population Fragmented Nuclei (%) [6]: 20% and 16%
Population Healthy Nuclei (%) [6]: 70% and 72%
Population Hoechst High Intensity Objects (%) [6]: 1%
Population Membrane Permeable-Phenotype (%) [6]: 5% and 7%
Population Mitochondria Different-Phenotype (%) [6]: 2% and 4%
Population Mitotic Cells (%) [6]: 2% and 10%
Population Normal (%) [6]: 98%
Population Pyknosed Nuclei (%) [6]: 9% and 10%
Population Tubulin-Different-Phenotype (%) [6]: 2% and 1%
Total Cell Count [6]: 421 and 180

CC(C)[C@H](C(=O)Nc1ccc(C(=O)NO)cc1)c1ccccc1 [AR-42]
Population Apoptotic (%) [1]: 27.71% and 34.88%
Population Fragmented Nuclei (%) [1]: 2.59% and 3.95%
Population Healthy Nuclei (%) [1]: 77.88% and 71.75%
Population Hoechst High Intensity Objects (%) [1]: 0%
Population Membrane Permeable-Phenotype (%) [1]: 0.6% and 1.57%
Population Mitochondria Different-Phenotype (%) [1]: 0.3% and 7.87%
Population Mitotic Cells (%) [1]: 72.29% and 65.12%
Population Normal (%) [1]: 100%
Population Pyknosed Nuclei (%) [1]: 19.53% and 24.29%
Population Tubulin-Different-Phenotype (%) [1]: 0.6% and 0%
Total Cell Count [1]: 425 and 177
Population Apoptotic (%) [2]: 22.08% and 11.11%
Population Fragmented Nuclei (%) [2]: 2.31% and 1.96%
Population Healthy Nuclei (%) [2]: 75.5% and 80.39%
Population Hoechst High Intensity Objects (%) [2]: 0%
Population Membrane Permeable-Phenotype (%) [2]: 0.38% and 3.25%
Population Mitochondria Different-Phenotype (%) [2]: 0% and 2.44%
Population Mitotic Cells (%) [2]: 77.92% and 88.89%
Population Normal (%) [2]: 100%
Population Pyknosed Nuclei (%) [2]: 22.19% and 17.65%
Population Tubulin-Different-Phenotype (%) [2]: 0.76% and 0.81%
Total Cell Count [2]: 347 and 153
Population Apoptotic (%) [3]: 34.74% and 52.56%
Population Fragmented Nuclei (%) [3]: 5.86% and 12.17%
Population Healthy Nuclei (%) [3]: 51.35% and 46.56%
Population Hoechst High Intensity Objects (%) [3]: 0%
Population Membrane Permeable-Phenotype (%) [3]: 1.75% and 5.68%
Population Mitochondria Different-Phenotype (%) [3]: 0% and 5.68%
Population Mitotic Cells (%) [3]: 65.26% and 47.44%
Population Normal (%) [3]: 100%
Population Pyknosed Nuclei (%) [3]: 42.79% and 41.27%
Population Tubulin-Different-Phenotype (%) [3]: 4.82% and 3.41%
Total Cell Count [3]: 444 and 189
Population Apoptotic (%) [4]: 38.59% and 30.67%
Population Fragmented Nuclei (%) [4]: 5.97% and 3.36%
Population Healthy Nuclei (%) [4]: 39.1% and 46.31%
Population Hoechst High Intensity Objects (%) [4]: 0%
Population Membrane Permeable-Phenotype (%) [4]: 3.82% and 5.8%
Population Mitochondria Different-Phenotype (%) [4]: 0% and 2.9%
Population Mitotic Cells (%) [4]: 61.41% and 69.33%
Population Normal (%) [4]: 100%
Population Pyknosed Nuclei (%) [4]: 54.93% and 50.34%
Population Tubulin-Different-Phenotype (%) [4]: 6.87% and 8.7%
Total Cell Count [4]: 335 and 149
Population Apoptotic (%) [5]: 73.08% and 85.05%
Population Fragmented Nuclei (%) [5]: 10.42% and 6.52%
Population Healthy Nuclei (%) [5]: 25.06% and 35.33%
Population Hoechst High Intensity Objects (%) [5]: 0.25% and 0%
Population Membrane Permeable-Phenotype (%) [5]: 14.85% and 23.08%
Population Mitochondria Different-Phenotype (%) [5]: 0% and 10.77%
Population Mitotic Cells (%) [5]: 26.92% and 14.95%
Population Normal (%) [5]: 99.75% and 100%
Population Pyknosed Nuclei (%) [5]: 64.52% and 58.15%
Population Tubulin-Different-Phenotype (%) [5]: 30.69% and 30.77%
Total Cell Count [5]: 404 and 184
Population Apoptotic (%) [6]: 83.05% and 91.57%
Population Fragmented Nuclei (%) [6]: 2.34% and 3.4%
Population Healthy Nuclei (%) [6]: 38.46% and 40.14%
Population Hoechst High Intensity Objects (%) [6]: 0% and 0.68%
Population Membrane Permeable-Phenotype (%) [6]: 18.26% and 44.07%
Population Mitochondria Different-Phenotype (%) [6]: 0% and 1.69%
Population Mitotic Cells (%) [6]: 16.95% and 8.43%
Population Normal (%) [6]: 100% and 99.32%
Population Pyknosed Nuclei (%) [6]: 59.2% and 56.46%
Population Tubulin-Different-Phenotype (%) [6]: 34.78% and 18.64%
Total Cell Count [6]: 299 and 148
